Values joined by “and” are separate entries in the source; they are usually repeats but may differ in a detail not shown here. Equal entries are not always repeated.
Test system: Fibroblast
Test: Multiplex assay against human fibroblast
Type: toxicity, cell-based
In short: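 Cells stained live at seeding with Hoechst33342, BioTracker Green Microtubule Cytoskeleton Dye, MitoTracker Red and Annexin V Alexa Fluor 680 were imaged on a CQ1 microscope at 37°C and 5% CO2 after compound addition. Their classification by CellPathfinder machine-learning gating ran from Hoechst high-intensity objects versus normal cells, to healthy, pyknosed or fragmented nuclei among normal cells, to mitotic or apoptotic among pyknosed cells. Tubulin, mitochondrial-mass and membrane-permeability phenotypes are per cents of healthy-nucleus cells.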

[1] = 12 h, 1 µM, compound concentration 1 uM
[2] = 12 h, 10 µM, compound concentration 10 uM
[3] = 24 h, 1 µM, compound concentration 1 uM
[4] = 24 h, 10 µM, compound concentration 10 uM
[5] = 48 h, 1 µM, compound concentration 1 uM
[6] = 48 h, 10 µM, compound concentration 10 uM

CC(=O)NCCc1c(Cc2ccccc2)[nH]c2ccccc12 [LUZINDOLE]
Population Apoptotic (%) [1]: 41% and 40% | Population Fragmented Nuclei (%) [1]: 15% and 25% | Population Healthy Nuclei (%) [1]: 65% and 39% | Population Hoechst High Intensity Objects (%) [1]: 1% and 4% | Population Membrane Permeable-Phenotype (%) [1]: 2% and 9% | Population Mitochondria Different-Phenotype (%) [1]: 7% and 11% | Population Mitotic Cells (%) [1]: 58% and 59% | Population Normal (%) [1]: 98% and 95% | Population Pyknosed Nuclei (%) [1]: 18% and 34% | Population Tubulin-Different-Phenotype (%) [1]: 30% and 50% | Total Cell Count [1]: 129 and 134 | Population Apoptotic (%) [2]: 19% and 21% | Population Fragmented Nuclei (%) [2]: 15% and 26% | Population Healthy Nuclei (%) [2]: 69% and 59% | Population Hoechst High Intensity Objects (%) [2]: 2% | Population Mitochondria Different-Phenotype (%) [2]: 7% and 4% | Population Mitotic Cells (%) [2]: 80% and 78% | Population Normal (%) [2]: 97% | Population Pyknosed Nuclei (%) [2]: 15% and 13% | Population Tubulin-Different-Phenotype (%) [2]: 42% and 32% | Total Cell Count [2]: 140 and 105 | Population Apoptotic (%) [3]: 54% and 45% | Population Fragmented Nuclei (%) [3]: 21% and 25% | Population Healthy Nuclei (%) [3]: 61% and 47% | Population Hoechst High Intensity Objects (%) [3]: 0% and 5% | Population Membrane Permeable-Phenotype (%) [3]: 0% and 8% | Population Mitochondria Different-Phenotype (%) [3]: 3% and 8% | Population Mitotic Cells (%) [3]: 45% and 54% | Population Normal (%) [3]: 99% and 94% | Population Pyknosed Nuclei (%) [3]: 16% and 26% | Total Cell Count [3]: 134 and 137 | Population Apoptotic (%) [4]: 47% and 23% | Population Fragmented Nuclei (%) [4]: 15% and 27% | Population Healthy Nuclei (%) [4]: 67% and 59% | Population Hoechst High Intensity Objects (%) [4]: 2% and 3% | Population Membrane Permeable-Phenotype (%) [4]: 1% and 5% | Population Mitochondria Different-Phenotype (%) [4]: 5% and 3% | Population Mitotic Cells (%) [4]: 52% and 76% | Population Normal (%) [4]: 97% and 96% | Population Pyknosed Nuclei (%) [4]: 17% and 12% | Population Tubulin-Different-Phenotype (%) [4]: 29% and 33% | Total Cell Count [4]: 138 and 105 | Population Apoptotic (%) [5]: 75% and 39% | Population Fragmented Nuclei (%) [5]: 15% and 27% | Population Healthy Nuclei (%) [5]: 72% and 55% | Population Hoechst High Intensity Objects (%) [5]: 5% and 8% | Population Membrane Permeable-Phenotype (%) [5]: 2% and 9% | Population Mitochondria Different-Phenotype (%) [5]: 3% and 5% | Population Mitotic Cells (%) [5]: 25% and 60% | Population Normal (%) [5]: 94% and 91% | Population Pyknosed Nuclei (%) [5]: 12% and 16% | Population Tubulin-Different-Phenotype (%) [5]: 24% and 46% | Total Cell Count [5]: 134 and 149 | Population Apoptotic (%) [6]: 80% and 54% | Population Fragmented Nuclei (%) [6]: 19% and 34% | Population Healthy Nuclei (%) [6]: 70% and 54% | Population Hoechst High Intensity Objects (%) [6]: 3% and 4% | Population Membrane Permeable-Phenotype (%) [6]: 0% and 3% | Population Mitochondria Different-Phenotype (%) [6]: 3% | Population Mitotic Cells (%) [6]: 20% and 45% | Population Normal (%) [6]: 96% and 95% | Population Pyknosed Nuclei (%) [6]: 10% | Population Tubulin-Different-Phenotype (%) [6]: 34% and 50% | Total Cell Count [6]: 147 and 111

C[C@H]1[C@H]2CC[C@H]3[C@@H]4CC=C5C[C@@H](N(C)C)CC[C@]5(C)[C@H]4CC[C@]23CN1C [CONESSINE]
Population Apoptotic (%) [1]: 45% and 29% | Population Fragmented Nuclei (%) [1]: 15% and 33% | Population Healthy Nuclei (%) [1]: 73% and 41% | Population Hoechst High Intensity Objects (%) [1]: 1% and 2% | Population Membrane Permeable-Phenotype (%) [1]: 0% and 7% | Population Mitochondria Different-Phenotype (%) [1]: 8% and 2% | Population Mitotic Cells (%) [1]: 55% and 70% | Population Normal (%) [1]: 98% and 97% | Population Pyknosed Nuclei (%) [1]: 11% and 24% | Population Tubulin-Different-Phenotype (%) [1]: 19% and 46% | Total Cell Count [1]: 174 and 101 | Population Apoptotic (%) [2]: 37% and 43% | Population Fragmented Nuclei (%) [2]: 26% | Population Healthy Nuclei (%) [2]: 60% and 45% | Population Hoechst High Intensity Objects (%) [2]: 3% | Population Membrane Permeable-Phenotype (%) [2]: 5% and 8% | Population Mitochondria Different-Phenotype (%) [2]: 10% and 4% | Population Mitotic Cells (%) [2]: 62% and 56% | Population Normal (%) [2]: 96% | Population Pyknosed Nuclei (%) [2]: 13% and 28% | Population Tubulin-Different-Phenotype (%) [2]: 32% and 58% | Total Cell Count [2]: 189 and 110 | Population Apoptotic (%) [3]: 43% and 40% | Population Fragmented Nuclei (%) [3]: 13% and 27% | Population Healthy Nuclei (%) [3]: 73% and 48% | Population Hoechst High Intensity Objects (%) [3]: 2% and 4% | Population Mitochondria Different-Phenotype (%) [3]: 4% and 6% | Population Mitotic Cells (%) [3]: 56% and 59% | Population Normal (%) [3]: 97% and 95% | Population Pyknosed Nuclei (%) [3]: 13% and 24% | Population Tubulin-Different-Phenotype (%) [3]: 22% and 61% | Total Cell Count [3]: 175 and 95 | Population Apoptotic (%) [4]: 64% and 36% | Population Fragmented Nuclei (%) [4]: 28% | Population Healthy Nuclei (%) [4]: 61% and 39% | Population Hoechst High Intensity Objects (%) [4]: 3% and 2% | Population Membrane Permeable-Phenotype (%) [4]: 1% and 7% | Population Mitochondria Different-Phenotype (%) [4]: 7% | Population Mitotic Cells (%) [4]: 35% and 63% | Population Normal (%) [4]: 96% and 97% | Population Tubulin-Different-Phenotype (%) [4]: 27% and 60% | Total Cell Count [4]: 190 and 106 | Population Apoptotic (%) [5]: 50% and 47% | Population Fragmented Nuclei (%) [5]: 17% and 37% | Population Healthy Nuclei (%) [5]: 73% and 45% | Population Hoechst High Intensity Objects (%) [5]: 5% and 0% | Population Membrane Permeable-Phenotype (%) [5]: 0% and 17% | Population Mitochondria Different-Phenotype (%) [5]: 3% and 8% | Population Mitotic Cells (%) [5]: 50% and 52% | Population Normal (%) [5]: 94% and 99% | Population Pyknosed Nuclei (%) [5]: 9% and 16% | Population Tubulin-Different-Phenotype (%) [5]: 27% and 63% | Total Cell Count [5]: 178 and 104 | Population Apoptotic (%) [6]: 66% and 27% | Population Fragmented Nuclei (%) [6]: 26% and 29% | Population Healthy Nuclei (%) [6]: 62% and 48% | Population Hoechst High Intensity Objects (%) [6]: 6% and 2% | Population Membrane Permeable-Phenotype (%) [6]: 0% and 8% | Population Mitochondria Different-Phenotype (%) [6]: 4% and 6% | Population Mitotic Cells (%) [6]: 33% and 72% | Population Normal (%) [6]: 93% and 97% | Population Pyknosed Nuclei (%) [6]: 10% and 22% | Population Tubulin-Different-Phenotype (%) [6]: 25% and 62% | Total Cell Count [6]: 190 and 102

CN(C)c1ccnc2sc3c(=O)n(N4CCCCCC4)cnc3c12
Population Apoptotic (%) [1]: 42% and 30% | Population Fragmented Nuclei (%) [1]: 17% and 28% | Population Healthy Nuclei (%) [1]: 64% and 51% | Population Hoechst High Intensity Objects (%) [1]: 3% and 6% | Population Membrane Permeable-Phenotype (%) [1]: 1% and 10% | Population Mitochondria Different-Phenotype (%) [1]: 3% | Population Mitotic Cells (%) [1]: 57% and 70% | Population Normal (%) [1]: 96% and 93% | Population Pyknosed Nuclei (%) [1]: 18% and 19% | Population Tubulin-Different-Phenotype (%) [1]: 29% and 44% | Total Cell Count [1]: 144 and 162 | Population Apoptotic (%) [2]: 44% and 49% | Population Fragmented Nuclei (%) [2]: 14% and 31% | Population Healthy Nuclei (%) [2]: 58% and 30% | Population Hoechst High Intensity Objects (%) [2]: 5% and 7% | Population Mitochondria Different-Phenotype (%) [2]: 14% | Population Mitotic Cells (%) [2]: 55% and 50% | Population Normal (%) [2]: 94% and 92% | Population Pyknosed Nuclei (%) [2]: 27% and 38% | Population Tubulin-Different-Phenotype (%) [2]: 75% | Total Cell Count [2]: 141 and 145 | Population Apoptotic (%) [3]: 48% and 50% | Population Fragmented Nuclei (%) [3]: 11% and 24% | Population Healthy Nuclei (%) [3]: 67% and 55% | Population Hoechst High Intensity Objects (%) [3]: 3% and 2% | Population Membrane Permeable-Phenotype (%) [3]: 0% and 10% | Population Mitochondria Different-Phenotype (%) [3]: 3% and 2% | Population Mitotic Cells (%) [3]: 51% and 50% | Population Normal (%) [3]: 96% and 97% | Population Pyknosed Nuclei (%) [3]: 21% and 19% | Population Tubulin-Different-Phenotype (%) [3]: 27% and 49% | Total Cell Count [3]: 143 and 146 | Population Apoptotic (%) [4]: 57% and 30% | Population Fragmented Nuclei (%) [4]: 13% and 35% | Population Healthy Nuclei (%) [4]: 58% and 41% | Population Hoechst High Intensity Objects (%) [4]: 5% and 8% | Population Membrane Permeable-Phenotype (%) [4]: 0% and 22% | Population Mitochondria Different-Phenotype (%) [4]: 18% and 24% | Population Mitotic Cells (%) [4]: 42% and 69% | Population Normal (%) [4]: 94% and 91% | Population Pyknosed Nuclei (%) [4]: 28% and 22% | Population Tubulin-Different-Phenotype (%) [4]: 63% and 85% | Total Cell Count [4]: 130 and 128 | Population Apoptotic (%) [5]: 64% and 36% | Population Fragmented Nuclei (%) [5]: 19% and 36% | Population Healthy Nuclei (%) [5]: 70% and 49% | Population Hoechst High Intensity Objects (%) [5]: 2% and 3% | Population Membrane Permeable-Phenotype (%) [5]: 0% and 6% | Population Mitochondria Different-Phenotype (%) [5]: 0% and 2% | Population Mitotic Cells (%) [5]: 35% and 63% | Population Normal (%) [5]: 97% and 96% | Population Pyknosed Nuclei (%) [5]: 10% and 14% | Population Tubulin-Different-Phenotype (%) [5]: 30% and 41% | Total Cell Count [5]: 143 and 157 | Population Apoptotic (%) [6]: 73% and 50% | Population Fragmented Nuclei (%) [6]: 22% and 47% | Population Healthy Nuclei (%) [6]: 47% and 42% | Population Hoechst High Intensity Objects (%) [6]: 8% and 6% | Population Membrane Permeable-Phenotype (%) [6]: 0% and 19% | Population Mitochondria Different-Phenotype (%) [6]: 25% and 13% | Population Mitotic Cells (%) [6]: 26% and 50% | Population Normal (%) [6]: 91% and 93% | Population Tubulin-Different-Phenotype (%) [6]: 76% and 86% | Total Cell Count [6]: 138 and 131

From ChEMBL document CHEMBL5724801, “EUbOPEN Chemogenomics Library - Multiplex” (2024)
